Measurements: publication PMC3924180 (Analytical chemistry, 2013)

Legend:
[1] = test system: protein tyrosine phosphatase (PTP); assay: Single cell phosphatase activity assay; format: cell-based, human; details: BEAS-2B cells pretreated with the inhibitor; abstract
Summary of the method: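 BEAS-2B cells grown in KGM on glass-coverslip chambers, kept at 37 °C under warm ECB (HEPES buffer, pH 7.4). Microinjected with fluorescent phosphopeptide substrate pTS13 and laser-lysed after 60 s. Contents were electrokinetically loaded and separated by CE-LIF in borate/SDS/NaCl, pH 7.4. Dephosphorylation was taken as the […] peak area over the combined pTS13 + TS13 areas. Treated and untreated cells were compared by bootstrapping (10,000 samples).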

[2] = test system: protein tyrosine phosphatase (PTP); assay: Single cell phosphatase activity assay; format: cell-based, human; details: primary hAECs pre-incubated with the inhibitor; abstract

Molecule	inhibition relative to PTP activity in untreated controls [1]	median PTP inhibition [2]
[Zn+2] [Zn^2+]	69%	88%
pervanadate	76%	91%
O=C1C=Cc2ccccc2C1=O [1,2-naphthoquinone]	100%	87%
